Broadly, the Ki is the equilibrium dissociation constant of an inhibitor or competing ligand from its target. A word on the IC50: it is the concentration that gives 50% inhibition.

The results in this text go back to ChEMBL document CHEMBL4715891, “Development of sulfahydantoin derivatives as β-lactamase inhibitors” (Bioorg Med Chem Lett, 2021).

Assay [1] can be described thus: Noncompetitive inhibition of 15N-Labeled beta lactamase TEM-1 (unknown origin) over expressed in Escherichia coli BL21(DE3) cells by CENTA. On the set-up: species or system Bacteria.
Assay [2] concerns Bacteria. The assay can be described thus: Inhibition of 15N-Labeled beta lactamase TEM-1 (unknown origin) over expressed in Escherichia coli BL21(DE3) cells assessed as residual activity at 1 mM by CENTA relative to control. The essentials:
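TEM-1 (116 nM) screened with inhibitor at 1 mM, hydrolysis of chromogenic CENTA at 300 μM (~8× Km of 36 μM) followed. Activity expressed relative to positive control lacking inhibitor, mean ± standard deviation of at least three replicates. Enzyme purity >83% by SDS-PAGE.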

The subject of assay [3] is Bacteria. The assay can be described thus: Inhibition of 15N-Labeled beta lactamase TEM-1 G1u104Lys/Gly238Ser double mutant (unknown origin) over expressed in Escherichia coli BL21(DE3) cells assessed as residual activity at 1 mM by CENTA relative to control. The essentials: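 TEM-15 produced in E. coli, purified to >83% by SDS-PAGE, used at 56 nM. Inhibitor screened at 1 mM against hydrolysis of the chromogenic substrate CENTA (300 μM). Activity expressed relative to the positive control without inhibitor, as mean ± standard deviation of at least three replicates.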

Assay [4] is described as follows: Uncompetitive inhibition of 15N-Labeled beta lactamase TEM-1 (unknown origin) over expressed in Escherichia coli BL21(DE3) cells by CENTA. On the set-up: species or system Bacteria.
Assay [5] can be described thus: Inhibition of 15N-Labeled beta lactamase TEM-1 (unknown origin) over expressed in Escherichia coli BL21(DE3) cells by CENTA. On the set-up: species or system Bacteria. The gist of the method:
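IC50 against TEM-1 from CENTA (300 μM) hydrolysis using two-fold inhibitor dilutions; value derived by fitting a dose-response curve. Enzyme purity >83% by SDS-PAGE.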

Assay [6] in a line: Inhibition of 15N-Labeled beta lactamase TEM-1 G1u104Lys/Gly238Ser double mutant (unknown origin) over expressed in Escherichia coli BL21(DE3) cells by CENTA. On the set-up: species or system Bacteria. The essentials: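 TEM-15 from E. coli expression, purified to >83% by SDS-PAGE. Hydrolysis of the chromogenic substrate CENTA (300 μM) monitored across two-fold inhibitor dilutions. IC50 obtained by fitting a dose-response curve.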

The nature of assay [7]: Competitive inhibition of 15N-Labeled beta lactamase TEM-1 (unknown origin) over expressed in Escherichia coli BL21(DE3) cells by CENTA. On the set-up: species or system Bacteria.

Consider `O=C(O)CN1C(=O)[C@H](Cc2ccc(Br)cc2)N(Cc2ccc(Br)cc2)S1(=O)=O`, for which the values for the inhibitory constant (Ki) in assay [1], in assay [4] and in assay [7] were 300 µM, 268 µM and 32 µM, respectively. The Activity was 10% with Bacteria [2] and 0% with Bacteria [3]. Moreover, the results for the IC50 in assay [5] and in assay [6] were 300 µM and 130 µM, respectively.

Consider `O=C(O)CN1C(=O)[C@H](Cc2ccc(F)cc2)N(Cc2ccc(Br)cc2)S1(=O)=O`, for which the inhibition constant Ki came to 510 µM in assay [1], 455 µM in assay [4] and 55 µM in assay [7]. Further, the values for the Activity in the assay with Bacteria [2] and with Bacteria [3] were 34% and 53%, respectively. Further, the IC50 in assay [5] came out at 510 µM.

`O=C(O)CN1C(=O)[C@H](Cc2ccc(Br)cc2)N(Cc2ccc([N+](=O)[O-])cc2)S1(=O)=O`: the Activity in the assay with Bacteria [2] turned out to be 100%.

In the case of `O=C(O)CN1C(=O)[C@H](Cc2ccc(F)cc2)N(Cc2ccc([N+](=O)[O-])cc2)S1(=O)=O`, in the assay on Bacteria [2], the Activity is 101%.

As for `COc1ccc(CN2[C@@H](Cc3ccc(Br)cc3)C(=O)N(CC(=O)O)S2(=O)=O)cc1`, in the assay on Bacteria [2], the Activity worked out at 92%.

As for `COc1ccc(CN2[C@@H](Cc3ccc(F)cc3)C(=O)N(CC(=O)O)S2(=O)=O)cc1`, the Activity with Bacteria [2] came to 124%.
